Screens as filed in PubChem BioAssay.
An excerpt weighted towards active compounds, which were near 5.1% of everything screened.
APP 5'UTR act: activates APP 5'UTR luciferase reporter | SH-SY5Y APP 5'UTR luciferase reporter, luminescence; zero percent = DMSO vehicle wells | actives 1% (n = 190,000) | activation, % at 2 µM | AID 1276;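 active = activation above a set limit, based on mean plus 3 SD of controls, cut at about 140% in these data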
STAT3 blocker: reduces IL-6 driven STAT3 reporter signal; inhibition, % at 5.5 µM; actives 0.89% (n = 190,000); U3A cells, IL-6 STAT3-luciferase reporter, luminescence; host cell line lacks STAT1;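 active = inhibition above the mean inhibition across all screened compounds plus 3 SD, cut at about 44% in these data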;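 note: 0% = DMSO only wells and 100% = 100 µM nifuroxazide control wells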
STAT3 activator: activators of IL-6 induced STAT3 signaling; U3A cells, IL-6 STAT3-luciferase reporter, luminescence; 100% = signal with IL-6 EC80 alone; activation (% of control), % at 5.6 µM; actives 0.91% (n = 190,000); AID 871;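 active = activation above the screen-wide mean of compound activation plus 3 SD, cut at about 130% in these data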;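 note: 0% = background luminescence of wells with medium and substrate only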
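Material: STAT3-luciferase reporter U3A cells. Controls: IL-6-treated wells, 100% activation. Read-out: % activation versus median of IL-6-stimulated wells. Probe or stimulus: IL-6 stimulus at 33 ng/mL final. Timing: compound 1 h, then IL-6 6 h at 37 °C. Signal: reporter luminescence signal.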
STAT1 activator: activators of IFN-gamma induced STAT1 signaling | NIH 3T3 STAT1-luciferase reporter, luminescence; 100% = IFN-gamma alone, no compound | activation (% of control), % at 5.5 µM | actives 2.6% (n = 200,000) | AID 932;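 active = activation above the screen-wide mean activation plus 3 SD, cut at about 130% in these data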;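 note: raw ratio to IFN-gamma control signal so 100% means no change and 0% no light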
STAT1 inh: STAT1 signaling inhibition. AID 920. inhibition, % at 5.5 µM. NIH 3T3 STAT1-luciferase reporter, IFN-gamma, luminescence. actives 0.35% (n = 200,000);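 active = inhibition above a set limit, the mean inhibition across all tested compounds plus 3 SD, cut at about 34% in these data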;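 note: 0% = IFN-gamma with DMSO and 100% = IFN-gamma with 300 µM nifuroxazide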
NF-kB expr up: raises NF-kB expression in human neuronal cells. AID 1239. fold change at 12.5 µM. actives 1.6% (n = 190,000). NF-kB reporter expression; hits give high values; in the data active = fold change above about 3.3
Numbers without * were called inactive; · = not tested or not shown.

SMILES	APP 5'UTR act	STAT3 blocker	STAT3 activator	STAT1 activator	STAT1 inh	NF-kB expr up
CN(C)S(=O)(=O)c1ccc(C(=O)NCCSc2ccc(Br)cc2)cc1	-7	5	97	96	4	0.95
COc1ccc(NC(=O)N2CCc3ccccc32)cc1	176*	43	64	124	-18	10*
c1ccc(-c2csc(NC3=NCCCCC3)n2)cc1	42	-10	104	122	-24	1.6
CC(=O)c1cc(N2CCC(C(=O)O)CC2)ccc1[N+](=O)[O-]	6	13	93	104	-4	1.1
Cc1ccc2c(c1)Cc1nc3ccccc3nc1-2	116	72*	41	44	61*	2.8
CCN(CC)CCNC(=O)c1ccc(NC(=O)c2ccc(F)cc2F)cc1	-13	1	104	97	1	1
O=c1c2cc(-c3ccccc3)sc2ncn1/N=C/c1ccco1	20	13	91	129*	-31	2.4
CC(C)[C@H](NC(=O)c1ccccc1)C(=O)OCC(=O)N1CCCc2ccccc21	-27	-8	104	101	-1	0.89
Cc1ccc(S(=O)(=O)n2c([N+](=O)[O-])cnc2C)c(C)c1C	-2	26	81	102	-2	1.1
Cc1c(C(=O)N2CCOCC2)sc2nc(-c3ccccc3)cn12	61	8	98	134*	-37	2
Cc1ccccc1/C=C/C(=O)NCC(=O)N1CCC(N(C)C2CCCCC2C)CC1 (configuration not stated)	18	7	104	105	-7	0.84
O=C(NC1CCCCCC1)c1cccc(N2CCCC2=O)c1	118	13	94	130*	-32	3.3
CCN(CC)C(=O)CSc1nnc(COc2ccccc2)n1N	-13	10	96	90	11	·
O=S(=O)(N/N=C\c1ccc(-c2ccccc2Cl)o1)c1ccccc1	-2	11	93	97	2	1
CC(=NCc1ccco1)c1c(C)[nH]n(-c2nc3ccccc3s2)c1=O	153*	11	92	128	-43	1.5
Clc1ccc(-c2cnc3ccccc3n2)cc1	135*	-16	111	113	-12	3.3*
CCOC(=O)c1sc(NC(=O)c2cc(-c3ccc(C)cc3)nc3ccccc23)c(C#N)c1C	7	-1	106	106	-7	0.5
Cc1cnc(NC(=O)c2cc3c(s2)CCCC3)s1	173*	74*	38	62	42*	4.1*
[O-]/C(=C(\C(=S)Nc1cccc2ccccc12)[n+]1ccccc1)c1ccc(OC(F)F)cc1	9	-33	130	95	4	1.3
CCN(Cc1cc(=O)n2ccsc2n1)c1cccc2ccccc12	4	-1	99	99	1	0.88
CC12COC3(C(=O)Nc4ccc5ccccc5c4)CC1CCC32C (configuration not stated)	49	-29	129	144*	-52	1
Cc1ccc(C(=O)C2=C(O)C(=O)N(Cc3ccccc3)C2c2cccnc2)o1 (configuration not stated)	5	6	94	66	37*	0.83
COC(=O)CCCc1nc2ccccc2s1	-1	12	95	101	-1	1.2
COc1ccc(OC(=O)c2ccncc2)cc1	-1	6	98	100	0	1.2
Cc1ccc(NC(=O)Nc2ccc(F)cc2)nc1	35	7	97	136*	-48	2.1
SMILES	APP 5'UTR act	STAT3 blocker	STAT3 activator	STAT1 activator	STAT1 inh	NF-kB expr up
CC1CCCC(NC(=O)CNC(=S)N(Cc2ccccc2)Cc2cccs2)C1C (configuration not stated)	-6	-2	113	103	-4	0.79
Cc1cc(C(=O)NC(=S)Nc2ccccc2N2CCCC2)ccc1[N+](=O)[O-]	1	-14	107	104	-4	0.97
O=C(Nc1cccc(F)c1)NC1(C(=O)N2CCOCC2)CCCCC1	25	11	97	97	3	1
O=C(Nc1ccc(F)cc1F)c1csc(-c2cccs2)n1	109	-21	124	135*	-40	1.4
CC(C)NC(=O)CCc1nnc(Cc2cccc(C(F)(F)F)c2)o1	40	-9	112	140*	-46	2.5
CCOc1ccc(NC(=O)CCC(=O)NNS(=O)(=O)c2ccccc2[N+](=O)[O-])cc1	20	-1	104	94	4	1
CCn1nc2cc(C(=O)NCCc3cccs3)ccc2c1OC	131	4	103	133*	-37	4*
CNC(=O)c1sc(-c2ccc(Cl)cc2)nc1C	·	13	89	142*	-45	2.1
Cc1cccc(C(=O)Oc2ccccc2/C=N/Nc2ccc([N+](=O)[O-])cc2)c1	-16	-10	107	90	11	1
Cc1ccc(SCn2nnc3ccccc3c2=O)c(C)c1	76	-3	103	141*	-43	2.9
O=C1NC(c2ccc(Cl)cc2)=COc2ccccc21	14	7	98	108	-9	1
C/C(=N\NC(=O)c1cc(-c2ccncc2)nc2ccccc12)c1ccc(N2CCOCC2)cc1	-23	5	101	103	-5	0.91
CC(NC(=O)/C(=C\c1ccco1)NC(=O)c1ccccc1Br)C(=O)O (configuration not stated)	15	12	100	100	-1	1.5
Cc1ccc(CNc2ccc3c(c2)ncn3C)cc1	107	-9	112	139*	-42	3.3
COc1ccc(N=C2C(=Nc3ccc(OC)cc3)N(c3ccccc3)C(=S)N2C(=O)c2ccc(Cl)cc2)cc1	10	-5	107	118	-20	6.8*
COc1ccc(S(=O)(=O)N(CC(=O)N/N=C/c2cccs2)c2cc(C)cc(C)c2)cc1OC	26	10	99	108	-3	0.68
Cc1ccc(C(=O)Nc2ncc(C)s2)o1	30	9	93	135*	-41	3
C=CCNc1nc(Nc2ccc(OC)cc2OC)nc(OCC)n1	10	6	98	100	0	0.19
CCC(=O)NNc1ncnc2ccccc12	3	-35	130	99	2	1.2
COc1ccc(-c2nn(-c3ccccc3)cc2/C=N/N2C(=O)CSC2=S)cc1	25	-5	106	108	-9	3.1
CCOC(=O)Cn1cc(C#N)c2ccccc21	17	5	102	98	0	0.96
COc1ccc(Oc2ccc(/C=C/C(=O)c3ccc(O)cc3)cc2[N+](=O)[O-])cc1	-25	-12	114	101	-1	5*
O=C(Nc1ccc2c(c1)CCC2)C1CCN(c2c3c(nc4ncnn24)CCC3)CC1	8	24	81	75	28	0.41
O=C/C(=C\Nc1ccc(Br)cc1)c1nc2ccccc2o1	14	11	94	99	0	0.96
O=C1CN(C(=S)NC(=O)c2ccc(-c3ccccc3)cc2)CCN1	19	9	100	133*	-38	1.6
